How the values were obtained:
Influenza A virus = experiment: Antiviral activity against Influenza A virus PR/8/34 infected in MDCK cells assessed as inhibition of plaque formation treated for 1 hr measured after 2 days by toluidine blue staining-based assay; assay type: functional, organism-based; details: A/Puerto Rico/8/1934(H1N1)
In short: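 MDCK confluent monolayers infected with PR8 (H1N1) at 40 PFU/well in DMEM with 1 µg/ml TPCK-trypsin, 0.14% BSA and compound, 1 h at 37 °C. Overlay of the same medium plus 1.2% Avicel and compound. After 2 days, fixed in 4% formaldehyde, stained with 0.1% toluidine blue and plaques counted. EC50 = 50% plaque inhibition. Ribavirin and oseltamivir as references. Mean ± SD, ≥3 independent experiments in duplicate.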

[1] = Cytotoxicity against MDCK cells assessed as decrease in cell viability after 48 hrs by MTT assay; assay type: cell-based, Canis lupus familiaris; details: dog
In short: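 MDCK cells at 5x10³/well exposed to 2-fold serial dilutions from 250 µM for 48 h. MTT (5 mg/mL) for 4 h at 37 °C, solubilisation 3 h, A620. DMSO wells = 100% viable; CC50 = concentration giving 50% viability loss. Mean ± SD, ≥3 independent experiments in duplicate.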

[2] = molecular target: PA/PB1 (Influenza A virus (A/Puerto Rico/8/1934(H1N1)), UniProt P03431+P03433); experiment: Inhibition of Influenza A virus PR/8/34 6His-tagged PA (239 to 716 residues) interaction with GST-tagged PB1 (1 to 25 residues) expressed in Escherichia coli compound treated in PBS buffer measured after overnight incubation by ELISA
In short: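 Plates coated with 400 ng E. coli-expressed 6His-PA(239–716) for 3 h at 37 °C, then blocked with 2% BSA/PBS for 1 h. Then 200 ng GST-PB1(1–25) (GST as control) with compound or DMSO in PBS, overnight at room temperature. Detection with HRP anti-GST mAb and TMB, OD 450 nm. DMSO = 100% interaction; PB1(1–15)-Tat as reference. Mean ± SD, ≥3 experiments in duplicate.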

[3] = Selectivity index, ratio of CC50 for MDCK cells to EC50 for Influenza A virus PR/8/34 infected in MDCK cells; assay type: toxicity, cell-based; details: dog, read-out: Ratio CC50/EC50
[4] = molecular target: PA/PB1 (Influenza A virus (A/Puerto Rico/8/1934(H1N1)), UniProt P03431+P03433); experiment: Inhibition of Influenza A virus PR/8/34 6His-tagged PA (239 to 716 residues) interaction with GST-tagged PB1 (1 to 25 residues) expressed in Escherichia coli compound treated in DMEM serum-free medium measured after overnight incubation by ELISA
In short: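 Same coated 6His-PA(239–716)/GST-PB1(1–25) ELISA (400 ng PA, 200 ng PB1 peptide; overnight room temperature; HRP anti-GST/TMB, OD 450), but GST-PB1 and compounds or DMSO are dissolved in serum-free DMEM instead of PBS. DMSO = 100% interaction; PB1(1–15)-Tat as positive control. IC50 from mean ± SD, ≥2 experiments in duplicate.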

[5] = Cytotoxicity against HEK293T cells assessed as decrease in cell viability after 24 hrs by MTT assay; assay type: cell-based, HEK-293T; details: human
In short: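 HEK 293T cells at 2x10⁴/well exposed to 2-fold serial dilutions from 250 µM for 24 h. MTT (5 mg/mL) for 4 h at 37 °C, solubilisation 3 h, absorbance at 620 nm. DMSO wells set as 100% viability; CC50 = 50% viability decrease. Mean ± SD, ≥3 independent experiments in duplicate.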

[6] = Inhibition of Influenza A virus RdRp transfected in HEK293T cells at 24 hrs by dual luciferase reporter gene-based minireplicon assay; assay type: cell-based; details: HEK-293T
In short: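 HEK 293T seeded at 2x10⁵/well; 24 h later calcium-phosphate transfected with PB1, PB2, PA and NP plasmids (100 ng/well each), pPolI-Flu-ffLuc (50 ng/well) and pRL-SV40 normaliser (50 ng/well) with compound or DMSO. Medium with compound replaced at 4 h; firefly/Renilla luciferase read at 24 h. Ribavirin reference. Mean ± SD, ≥2 experiments in duplicate.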

[7] = Ratio of IC50 for Influenza A virus PR/8/34 6His-tagged PA (239 to 716 residues) interaction with GST-tagged PB1 (1 to 25 residues) to EC50 for Influenza A virus PR/8/34 infected in MDCK cells

Structure (SMILES)	EC50 (Influenza A virus)	CC50 at 48 h [1]	IC50 [2]	selectivity ratio [3]	IC50 [4]	CC50 at 24 h [5]	EC50 [6]	Ratio IC50/EC50 [7]
CSCC[C@H](N)C(=O)N[C@@H](CC(=O)O)C(=O)N[C@H](C(=O)N[C@@H](CC(N)=O)C(=O)N1CCC[C@H]1C(=O)N[C@H](C(=O)N[C@@H](CC(C)C)C(=O)N[C@@H](CC(C)C)C(=O)N[C@@H](Cc1ccccc1)C(=O)N[C@@H](CC(C)C)C(=O)N[C@@H](CCCCN)C(=O)N[C@H](C(=O)N1CCC[C@H]1C(=O)N[C@@H](C)C(=O)N[C@@H](CCC(N)=O)C(=O)O)C(C)C)[C@@H](C)O)C(C)C	49.7 µM	> 250 µM	35.9 µM	> 5	31.7 µM	> 250 µM		
Cc1cccc(NC(=O)CSc2nc(-c3ccccc3)cc(-c3ccccc3)c2C#N)c1	9.2 µM	> 250 µM	175 µM	> 27.2	35.2 µM	> 250 µM	86.6 µM	19
Cc1cccc(NC(=O)CSc2nccc(-c3ccccc3)c2C#N)c1	> 10 µM	41.5 µM	> 200 µM			180 µM		
Cc1cccc(NC(=O)CSc2nc(-c3ccccc3)ccc2C#N)c1	> 10 µM	7.1 µM	> 200 µM			32 µM		
Cc1cccc(NC(=O)CSc2nc(-c3ccc(C(F)(F)F)cc3)cc(-c3ccc(C(F)(F)F)cc3)n2)c1	26.5 µM	> 250 µM	> 200 µM	> 9.4	64.5 µM	> 250 µM	22 µM	
Cc1cccc(NC(=O)CCCSc2nc(-c3ccccc3)cc(-c3ccccc3)c2C#N)c1	8.2 µM	41.5 µM	140 µM	5.1	145 µM	95.6 µM		
CSc1nc(-c2ccccc2)cc(-c2ccccc2)c1C#N	> 50 µM	125 µM	195 µM			144 µM		
Cc1cccc(NC(=O)COc2nc(-c3ccccc3)cc(-c3ccccc3)c2C#N)c1	93.9 µM	> 250 µM	> 200 µM	> 2.7		> 250 µM		
N#Cc1cnc(-c2ccccc2)cc1-c1ccccc1	45.1 µM	105 µM	116 µM	2.3		> 250 µM		
Cc1cccc(NC(=O)CCc2nc(-c3ccccc3)cc(-c3ccccc3)c2C#N)c1	> 100 µM	> 250 µM	> 200 µM			140 µM		
Cc1cccc(NC(=O)CCSc2nc(-c3ccccc3)cc(-c3ccccc3)c2C#N)c1	> 10 µM	13.9 µM	122 µM			150 µM		
Cc1cccc(NC(=O)CSc2cc(-c3ccccc3)cc(-c3ccccc3)n2)c1	7.3 µM	150 µM	52.6 µM	20.5	40.5 µM	> 250 µM	30.8 µM	
N#Cc1c(-c2ccccc2)cc(-c2ccccc2)nc1SCC(=O)N1CCOCC1	100 µM	> 250 µM	177 µM	> 2.5		184 µM		
Cc1cccc(NC(=O)CSc2nc(-c3ccccc3)cc(-c3ccccc3)n2)c1	3.5 µM	10.1 µM	165 µM	2.9	113 µM	22.3 µM		47
Cc1cccc(NC(=O)CNc2nc(-c3ccccc3)cc(-c3ccccc3)c2C#N)c1	28.6 µM	> 250 µM	> 200 µM	> 8.7	> 200 µM	> 250 µM	46.3 µM	
Cc1cccc(NC(=O)/C=C/c2nc(-c3ccccc3)cc(-c3ccccc3)c2C#N)c1	70.7 µM	> 250 µM	190 µM	> 3.5		> 250 µM		
CCOC(=O)C1=C[C@@H](OC(CC)CC)[C@H](NC(C)=O)[C@@H](N)C1 [OSELTAMIVIR]	0.015 µM	> 250 µM		> 16000		> 250 µM		
NC(=O)c1ncn([C@@H]2O[C@H](CO)[C@@H](O)[C@H]2O)n1 [RIBAVIRIN]	12.8 µM	> 250 µM		> 19.5		> 250 µM	23.8 µM	
